Assay outcomes as filed in PubChem.
SKN-1 block: C. elegans SKN-1 inhibition; C. elegans VP596 Pgst-4::GFP/RFP ratio, acrylamide-induced, 24 h; inhibition, % at 21.8 µM; actives 0.49% (n = 360,000);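 active = interference check ratio from 0.5 to 1.5 plus GFP to RFP signal ratio inhibition reaching or exceeding a fixed threshold, cut at about 30% in these data, passing the limit was not always enough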
TbMetRS inhib: Trypanosoma brucei MetRS inhibition; purified T. brucei MetRS, ATP depletion, Kinase-Glo luminescence; inhibition, % at 11.9 µM; actives 0.4% (n = 360,000); AID 624268;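 active = inhibition above a per-plate cutoff of the control wells' mean inhibition plus 3 SD, cut at about 5.5% in these data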;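 also: 0% = DMSO wells median and 100% = median of wells with control inhibitor compound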
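Material – parasite MetRS enzyme · Medium – HEPES-MgCl2-KCl buffer plus DTT, spermine, BSA, pyrophosphatase · Reagent – ATP, methionine and E. coli bulk tRNA substrates · Times – 15 min enzyme-compound preincubation, 2 h reaction, 10 min detection, 25 °C · Measured by – luminescence of leftover ATP · Evaluation – percent inhibition relative to median high and low control wells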
MT1-MMP act inh: inhibitors of human MT1-MMP activation; HT1080 RFP-PRO-GFP cells, GFP/RFP ratio fluorescence, overnight; percent of plate control window, DMSO zero; GFP/RFP ratio change, % at 20 µM; actives 0.061% (n = 360,000);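 active = GFP/RFP ratio change of at least 30% with cell ATP level not reduced by more than half and red fluorescence within 50% of control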
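Test system: HT1080 cells expressing an RFP-PRO-GFP fluorescent reporter construct / Compound dosing: single-point 20 µM compound, 1% DMSO / Schedule: cells overnight before dosing, compound overnight, 37 °C, 5% CO2 / Evaluation: GFP/RFP fluorescence ratio / Control set: DMSO and RFP-L50D-GFP cell wells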
Arr AP2 block: blocks beta-arrestin peptide binding to AP2 adaptin; FITC-arrestin peptide / GST-AP2 beads, flow cytometry; AP2 beta2 appendage carries R879A mutation; inhibition, % at 10 µM; actives 0.31% (n = 340,000); AID 504490;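 active = inhibition above a set limit, near 3 SD of compounds lacking own fluorescence, cut at about 54% in these data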;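 also: plate controls were DMSO wells for no effect and 5 µM unlabelled arrestin peptide for full effect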
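Assay system: GST-AP2 R879A bound to glutathione beads, E. coli-expressed; Medium: PBS with 0.05% Tween 20 and 0.1% BSA; Also added: fluorescein-tagged arrestin peptide at 50 nM final; Timing: 12 min plus 1 h, RT; Measured by: flow cytometry, FL1 (488/535 nm); Evaluation: percent drop in bead-associated FITC signal.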
Rin1 Abl inh: inhibitors of human Rin1-Abl protein interaction | P00519+Q13671 | TR-FRET Rin1/Abl binding, biochemical | inhibition, % at 7.35 µM | actives 0.4% (n = 360,000); in the data active = inhibition above about 5%, passing the limit was not always enough
Rin1-Abl confirm: confirmation of inhibitors of human Rin1-Abl interaction. TR-FRET Rin1-Abl binding, purified proteins. shares compounds with Rin1 Abl inh. actives 49% (n = 1,300). inhibition, % at 7.35 µM
GFP quencher: quenches GFP fluorescence, counter-screen for Rin1-Abl inhibitors | shares compounds with Rin1 Abl inh | inhibitors/quenchers counterscreen | inhibition, % at 6.75 µM | actives 8.5% (n = 1,300);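 also: ABL1-eGFP fusion protein alone without its partner RIN1-SBP; 0% = protein with vehicle and 100% = wells lacking protein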
GFP quench DR: quenches GFP in dose response, Rin1-Abl counter-screen. shares compounds with Rin1 Abl inh. GFP fluorescence interference/quenching counterscreen. IC50, µM. 230 tested, under 10 active; call rule not given here;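 also: ABL1-eGFP fusion protein alone without its RIN1 binding partner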
* marks the source's active call; other numbers are inactive results; nt = no result shown. This is a sample that favours compounds with a hit; in the whole collection about 1.6% have one here. Rule as the data show it, unless noted: active = inhibition above about 6.5%; inactive = the rest.

SMILES	SKN-1 block	TbMetRS inhib	MT1-MMP act inh	Arr AP2 block	Rin1 Abl inh	Rin1-Abl confirm	GFP quencher	others
CC(C)(C)c1ccc(OCc2ccc(C(=O)N/N=C/c3ccc(O)c(O)c3)cc2)cc1	-8.8	0.0	-23.7	-4.5	8.2*	8.8*	1.8
O=C1c2ccccc2C(c2nnnn2-c2ccc3c(c2)OCCO3)N1CCCN1CCOCC1 (stereo not given)	-2.3	-1.3	-1.9	nt	nt	nt	nt
O=C(Nc1ccc2oc(-c3cccnc3)nc2c1)c1ccco1	5.8	-0.2	-0.2	6.4	1.0	nt	nt
O=C(O)c1cccc2c1-c1ccc(Cl)cc1C2=O	-2.1	-0.3	2.4	-6.6	-4.0	nt	nt
CCOC(=O)C1=CCC(c2ccc(N(CC)CC)cc2)N(S(=O)(=O)c2ccc(C)cc2)C1c1ccc([N+](=O)[O-])cc1 (stereo not given)	-11.6	-0.3	-4.3	nt	nt	nt	nt
COc1ccc(-c2cn(CCCOCc3ccccc3)nn2)cc1	7.9	-0.1	6.1	6.2	2.0	nt	nt
O=[N+]([O-])c1cccc(S(=O)(=O)NCCOc2cccc3cccnc23)c1	-2.4	0.4	-2.3	38.2	10.3*	-3.3	-0.3
O=C(CN1C(=O)S/C(=C\C=C\c2ccccc2)C1=O)Nc1ccccc1C(=O)O	2.1	0.4	6.6	29.8	0.0	nt	nt
Cc1noc(C)c1NC(=O)NC(c1ccccc1)c1ccccc1	-13.3	-2.0	10.0	-5.3	6.3*	0.5	0.1
CCOC(=O)C1CCN(C(=O)Nc2ccc(NC(=O)C3CCN(C(=O)OCC)CC3)cc2)CC1	-2.2	-0.9	6.8	35.3	13.6*	10.7*	-0.2
Cc1ccc(S(=O)(=O)N2CCC(C(=O)OCC(=O)N3C(C)CCCC3C)CC2)cc1C (stereo not given)	5.8	-0.3	2.6	nt	-0.5	nt	nt
O=C(CN1C(=O)CSc2cc(S(=O)(=O)N3CCCCCC3)ccc21)NCCc1ccccc1	2.6	-0.8	3.9	2.2	6.1*	-2.2	-0.4
CCCCSCc1[nH]c(=O)[nH]c1C(=O)CCCCC(=O)OCC	2.1	-0.1	2.2	14.8	47.7*	46.4*	-1.3	GFP quench DR=>67.5
CCOc1ccccc1OCC(=O)NC1CCSc2ccccc21 (stereo not given)	12.8	0.6	0.0	nt	-3.0	nt	nt
O=C(NCC1CCCN1S(=O)(=O)c1cccs1)c1cccc(F)c1 (stereo not given)	12.7	-0.2	-3.2	2.5	-1.2	nt	nt
O=C(CCSc1nnc(-c2ccc(O)cc2)o1)N1CCOCC1	2.7	0.7	-1.1	2.4	14.9*	16.4*	-1.2
CC(=O)Nc1ccc(NC(=O)CCCSc2nc3ccccc3[nH]2)cc1	-1.9	-0.1	-0.4	1.6	1.2	nt	nt
Cc1nn(CC(=O)NCc2cccc(F)c2)c(=O)c2cccn12	2.6	-0.1	-1.6	-0.8	8.6*	-4.1	-4.7
CC1(c2nnc(-c3ccncc3)o2)CC(c2c(Cl)cccc2Cl)=NO1 (stereo not given)	-10.7	-0.2	-2.3	0.8	37.5*	27.4*	0.3
N#C/C(=C\c1ccc(O)c(O)c1)C(=O)c1ccc(O)c(O)c1	9.0	0.9	-1.0	6.3	-0.9	nt	nt
CCCCN1C(=O)C(CC(=O)NCCCN(C)C)CC(C(=O)N2CCCCCC2)=C1C (stereo not given)	-3.1	-0.3	7.9	nt	nt	nt	nt
CC(=O)Nc1ccc(C(=O)COC(=O)c2ccco2)c(F)c1	8.6	-0.4	-1.2	-3.2	0.8	nt	nt
CC1(C)CC(=Cc2cc(O)ccc2[N+](=O)[O-])C(=O)c2ccccc21	8.4	-0.1	7.1	nt	-1.9	nt	nt
Cc1c(Cl)cccc1N=C(N)N=C(N)N	2.6	-0.8	9.0	9.1	9.1*	-2.8	0.0
COc1ccc(NC(=O)COC(=O)COc2ccc(Br)cc2)cc1	-5.6	1.3	1.4	-2.0	1.8	nt	nt
SMILES	SKN-1 block	TbMetRS inhib	MT1-MMP act inh	Arr AP2 block	Rin1 Abl inh	Rin1-Abl confirm	GFP quencher	others
CO[C@H]1CN(C)C(=O)c2ccc(NC(=O)C3CCC3)cc2OC[C@H](C)N(Cc2ccccn2)C[C@@H]1C	-2.0	0.3	-1.0	nt	nt	nt	nt
COC(=O)CN(C(=S)Nc1ccc(F)cc1)C1CC(=O)N(c2ccccc2)C1=O (stereo not given)	-1.2	-0.8	-3.0	31.4	-1.8	nt	nt
NC(N)=NC(N)=Nc1cccc2ccccc12	-1.3	-1.0	0.7	-14.6	-0.4	nt	nt
NC(CSC(c1ccccc1)(c1ccccc1)c1ccc2c(c1)OCO2)C(=O)O (stereo not given)	-17.8	-0.1	-2.6	nt	0.3	nt	nt
CN1CCN(c2cc(-c3cc(O)c4ncccc4c3)ccn2)CC1	17.3	-0.1	4.7	8.8	14.1*	17.3*	10.0*
Cc1cccc(C)c1NC(=O)C1(C)CN(S(C)(=O)=O)CC(=O)N1CCCN1CCOCC1 (stereo not given)	-2.3	-0.9	5.5	nt	nt	nt	nt
O=C(c1cnc(Cc2c[nH]c3ccccc23)c(I)c1)N1CCOCC1	8.4	0.6	0.0	nt	-1.5	nt	nt
COc1ccc(NC(=O)c2cc(-c3ccco3)on2)cc1	15.7	0.4	3.1	-13.9	-0.5	nt	nt
CCN(CC)S(=O)(=O)c1cccc2cccnc12	-0.3	-0.6	2.2	-6.9	5.1	nt	nt
COc1ccc(Nc2nc(-c3ccccc3)nc3ccccc23)cc1	-3.7	-1.2	-1.7	3.5	4.6	nt	nt
Cc1ccc(C(=O)N[C@H](C(=O)Nc2cc(Cl)cc(Cl)c2)C(C)C)cc1	11.0	-0.6	15.7	1.1	5.8*	-1.0	-1.0
O=C(Nn1cnc2ccccc2c1=O)c1ccc(Br)cc1	-16.9	1.1	-1.7	46.5	13.2*	-0.6	-0.7
CCc1nc2ccc(C(=O)NCCCn3ccnc3)cn2c1N(C)Cc1nccs1	0.0	-0.2	2.3	nt	0.6	nt	nt
O=C(NCc1ccccc1)C(c1ccc(-c2ccccc2)cc1)N1CCN(c2ccccc2F)CC1 (stereo not given)	14.3	-0.8	-2.4	nt	nt	nt	nt
